Activity calls are given as the source filed them. The calls are words filed in the database; no cut-off is given here.
Columns and labels:
[1] = test system: Mus musculus; assay: Toxicity in mouse medulloblastoma allograft model assessed as visible physical signs at 160 mg/kg, po bid for 3 weeks; format: organism-based; design: dose 160 mg/kg, route oral; conditions: in vivo, 504 h
Summary of the method: (§1)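 Primary mouse medulloblastoma allografts grown subcutaneously; mice were randomized once tumors averaged 400 mm³. The compound was given orally as a suspension in 0.24% SDS/0.5% Methocel, either bid for 3 weeks or 80 mg/kg qd. Tolerability was monitored by body-weight loss, visible physical signs and mortality.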

[2] = test system: Mus musculus; assay: Toxicity in mouse medulloblastoma allograft model assessed as mortality at 80 mg/kg, po bid for 3 weeks; format: organism-based; design: dose 80 mg/kg, route oral; conditions: in vivo, 504 h; summary of the method: as §1
[3] = Plasma protein binding in human assessed as unbound fraction; format: ADME, cell-free
[4] = AUC in mouse at 160 mg/kg, po; format: ADME, organism-based; design: dose 160 mg/kg, route oral; conditions: plasma
[5] = test system: Mus musculus; assay: Toxicity in mouse medulloblastoma allograft model assessed as visible physical signs at 80 mg/kg, po bid for 3 weeks; format: organism-based; design: dose 80 mg/kg, route oral; conditions: in vivo, 504 h; summary of the method: as §1
[6] = test system: Mus musculus; assay: Toxicity in mouse medulloblastoma allograft model assessed as mortality at 40 mg/kg, po bid for 3 weeks; format: organism-based; design: dose 40 mg/kg, route oral; conditions: in vivo, 504 h; summary of the method: as §1
[7] = AUC in mouse at 80 mg/kg, po; format: ADME, organism-based; design: dose 80 mg/kg, route oral; conditions: plasma
[8] = test system: Mus musculus; assay: Toxicity in mouse medulloblastoma allograft model assessed as body weight loss at 80 mg/kg, po qd for 3 weeks; format: organism-based; design: dose 80 mg/kg, route oral; conditions: in vivo, 504 h
Summary of the method: (§2)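 Primary mouse medulloblastoma allograft, subcutaneous. Mice randomized when tumors averaged 400 mm³. Oral dosing for 3 weeks, bid at 40, 80, 120 or 160 mg/kg, or 80 mg/kg qd. Compound given as a suspension in 0.24% SDS/0.5% Methocel, with a BID vehicle control. Tumor volume tracked over days; body weight, physical signs and mortality monitored.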

[9] = AUC in mouse at 40 mg/kg, po; format: ADME, organism-based; design: dose 40 mg/kg, route oral; conditions: plasma
[10] = test system: Mus musculus; assay: Toxicity in mouse medulloblastoma allograft model assessed as body weight loss at 40 mg/kg, po bid for 3 weeks; format: organism-based; design: dose 40 mg/kg, route oral; conditions: in vivo, 504 h; summary of the method: as §2
[11] = test system: Mus musculus; assay: Toxicity in mouse medulloblastoma allograft model assessed as visible physical signs at 120 mg/kg, po bid for 3 weeks; format: organism-based; design: dose 120 mg/kg, route oral; conditions: in vivo, 504 h; summary of the method: as §1
[12] = species: Canis familiaris; assay: Clearance in dog; format: ADME, organism-based, Canis lupus familiaris; conditions: in vivo
[13] = test system: Medulloblastoma cell; assay: Antitumor activity against primary mouse medulloblastoma allograft model assessed as tumor growth inhibition at 120 mg/kg, po bid for 3 weeks; format: functional, organism-based; design: dose 120 mg/kg; summary of the method: as §2
[14] = biological target: T1, Protein smoothened (Homo sapiens, UniProt Q99835); assay: Displacement of BODIPY-cyclopamine from human Smo expressed in HEK293 cells in presence of 20% normal human serum; format: cell-based
T1 sequence (Q99835 whole entry): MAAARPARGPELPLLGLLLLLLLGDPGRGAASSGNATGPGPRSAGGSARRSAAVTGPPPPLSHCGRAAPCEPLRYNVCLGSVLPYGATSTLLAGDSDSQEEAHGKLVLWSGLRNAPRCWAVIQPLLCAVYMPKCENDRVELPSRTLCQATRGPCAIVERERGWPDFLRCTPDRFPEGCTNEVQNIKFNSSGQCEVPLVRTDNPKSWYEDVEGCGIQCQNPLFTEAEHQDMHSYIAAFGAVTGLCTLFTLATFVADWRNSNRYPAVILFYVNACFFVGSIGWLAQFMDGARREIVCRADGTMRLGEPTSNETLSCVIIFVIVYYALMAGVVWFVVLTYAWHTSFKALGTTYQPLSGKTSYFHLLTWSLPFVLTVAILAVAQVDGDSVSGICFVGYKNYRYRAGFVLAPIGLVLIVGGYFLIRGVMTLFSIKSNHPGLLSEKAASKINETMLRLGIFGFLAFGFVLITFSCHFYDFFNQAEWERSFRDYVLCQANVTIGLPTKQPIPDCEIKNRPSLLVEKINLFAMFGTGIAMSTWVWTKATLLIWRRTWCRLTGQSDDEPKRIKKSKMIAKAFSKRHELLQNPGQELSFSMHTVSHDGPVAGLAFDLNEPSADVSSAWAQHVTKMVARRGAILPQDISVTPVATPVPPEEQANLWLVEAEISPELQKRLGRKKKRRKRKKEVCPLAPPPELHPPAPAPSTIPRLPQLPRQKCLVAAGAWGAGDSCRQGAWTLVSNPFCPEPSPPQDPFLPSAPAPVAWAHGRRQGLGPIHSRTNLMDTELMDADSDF
Summary of the method: (§3)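 Competition binding: displacement of fluorescently labeled bodipy-cyclopamine from recombinant human Smo expressed in HEK-293 cells. Run in 2% fetal calf serum and, separately, in 20% normal human serum. IC50 values are means of at least five experiments.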

[15] = test system: Mus musculus; assay: Toxicity in mouse medulloblastoma allograft model assessed as mortality at 120 mg/kg, po bid for 3 weeks; format: organism-based; design: dose 120 mg/kg, route oral; conditions: in vivo, 504 h; summary of the method: as §1
[16] = test system: Mus musculus; assay: Toxicity in mouse medulloblastoma allograft model assessed as body weight loss at 120 mg/kg, po bid for 3 weeks; format: organism-based; design: dose 120 mg/kg, route oral; conditions: in vivo, 504 h; summary of the method: as §2
[17] = species: Rattus norvegicus; assay: Clearance in rat; format: ADME, organism-based; conditions: in vivo
[18] = test system: Mus musculus; assay: Toxicity in mouse medulloblastoma allograft model assessed as body weight loss at 80 mg/kg, po bid for 3 weeks; format: organism-based; design: dose 80 mg/kg, route oral; conditions: in vivo, 504 h; summary of the method: as §2
[19] = test system: Medulloblastoma cell; assay: Antitumor activity against primary mouse medulloblastoma allograft model assessed as tumor growth inhibition at 40 mg/kg, po bid for 3 weeks; format: functional, organism-based; design: dose 40 mg/kg; summary of the method: as §2
[20] = Volume of distribution at steady state in dog; format: ADME, organism-based, Canis lupus familiaris; conditions: in vivo, read-out: Vdss
[21] = Oral bioavailability in dog; format: ADME, organism-based, Canis lupus familiaris; conditions: in vivo
[22] = test system: Mus musculus; assay: Toxicity in mouse medulloblastoma allograft model assessed as mortality at 80 mg/kg, po qd for 3 weeks; format: organism-based; design: dose 80 mg/kg, route oral; conditions: in vivo, 504 h; summary of the method: as §1
[23] = Oral bioavailability in rat; format: ADME, organism-based; conditions: in vivo
[24] = test system: Mus musculus; assay: Inhibition of Shh pathway in mouse medulloblastoma allograft model assessed as reduction in tumor Gli-1 mRNA expression at 80 mg/kg, po administered as single dose measured after 4 to 12 hrs; format: functional
Summary of the method: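 Tumor-bearing medulloblastoma mice given a single oral 80 mg/kg dose. Tumor biopsies taken at timepoints up to 24 h; Hh-pathway inhibition measured as reduction of Gli-1 mRNA.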

[25] = test system: Medulloblastoma cell; assay: Antitumor activity against primary mouse medulloblastoma allograft model assessed as tumor growth inhibition at 80 mg/kg, po qd for 3 weeks; format: functional, organism-based; design: dose 80 mg/kg; summary of the method: as §2
[26] = test system: Mus musculus; assay: Toxicity in mouse medulloblastoma allograft model assessed as mortality at 160 mg/kg, po bid for 3 weeks; format: organism-based; design: dose 160 mg/kg, route oral; conditions: in vivo, 504 h; summary of the method: as §1
[27] = biological target: T1, Protein smoothened; assay: Displacement of BODIPY-cyclopamine from human Smo expressed in HEK293 cells in presence of 2% fetal calf serum; format: cell-based; summary of the method: as §3
[28] = test system: Medulloblastoma cell; assay: Antitumor activity against primary mouse medulloblastoma allograft model assessed as tumor growth inhibition at 160 mg/kg, po bid for 3 weeks; format: functional, organism-based; design: dose 160 mg/kg; summary of the method: as §2
[29] = Volume of distribution at steady state in rat; format: ADME, organism-based; conditions: in vivo, read-out: Vdss
[30] = test system: Mus musculus; assay: Toxicity in mouse medulloblastoma allograft model assessed as body weight loss at 160 mg/kg, po bid for 3 weeks; format: organism-based; design: dose 160 mg/kg, route oral; conditions: in vivo, 504 h; summary of the method: as §2
[31] = test system: Mus musculus; assay: Toxicity in mouse medulloblastoma allograft model assessed as visible physical signs at 80 mg/kg, po qd for 3 weeks; format: organism-based; design: dose 80 mg/kg, route oral; conditions: in vivo, 504 h; summary of the method: as §1
[32] = test system: Medulloblastoma cell; assay: Antitumor activity against primary mouse medulloblastoma allograft model assessed as tumor growth inhibition at 80 mg/kg, po bid for 3 weeks; format: functional, organism-based; design: dose 80 mg/kg; summary of the method: as §2
[33] = test system: Mus musculus; assay: Toxicity in mouse medulloblastoma allograft model assessed as visible physical signs at 40 mg/kg, po bid for 3 weeks; format: organism-based; design: dose 40 mg/kg, route oral; conditions: in vivo, 504 h; summary of the method: as §1
[34] = Half life in dog; format: ADME, organism-based, Canis lupus familiaris; conditions: in vivo
[35] = Half life in rat; format: ADME, organism-based; conditions: in vivo

Question: For O=C(Nc1ccnn1-c1ccccc1)N1CCN2C(=O)N([C@H]3C[C@@H]3c3ccccc3)C(=O)[C@@H]2C1, which Activity [1] is on record?
Answer: Non-toxic

Question: What about the Activity [2] of the same molecule?
Answer: Non-toxic

Question: And the fraction unbound [3]?
Answer: 0.17

Question: What about the AUC [4] of the same molecule?
Answer: 24 µM·h

Question: And the Activity [5]?
Answer: Non-toxic

Question: What about the Activity [6] of the same molecule?
Answer: Non-toxic

Question: And the AUC [7]?
Answer: 15 µM·h

Question: What about the Activity [8] of the same molecule?
Answer: < 10%

Question: And the AUC [9]?
Answer: 6.4 µM·h

Question: What about the Activity [10] of the same molecule?
Answer: < 10%

Question: What about the Activity [11] of the same molecule?
Answer: Non-toxic

Question: What about the clearance [12] of the same molecule?
Answer: 5.5 mL/min/kg

Question: And the “growth inhibition (GI)” value [13]?
Answer: Active

Question: What about the IC50 [14] of the same molecule?
Answer: 0.018 µM

Question: And the Activity [15]?
Answer: Non-toxic

Question: What about the Activity [16] of the same molecule?
Answer: < 10%

Question: What about the clearance [17] of the same molecule?
Answer: 43 mL/min/kg

Question: What about the Activity [18] of the same molecule?
Answer: < 10%

Question: What about the “growth inhibition (GI)” value [19] of the same molecule?
Answer: Active

Question: What about the Vd [20] of the same molecule?
Answer: 1 L/kg

Question: What about the bioavailability [21] of the same molecule?
Answer: 82%

Question: And the Activity [22]?
Answer: Non-toxic

Question: What about the bioavailability [23] of the same molecule?
Answer: 88%

Question: What about the inhibition in vivo at 80 mg/kg [24] of the same molecule?
Answer: > 80%

Question: What about the “growth inhibition (GI)” value [25] of the same molecule?
Answer: Active

Question: What about the Activity [26] of the same molecule?
Answer: Non-toxic

Question: And the IC50 [27]?
Answer: 0.015 µM

Question: What about the “growth inhibition (GI)” value [28] of the same molecule?
Answer: Active

Question: What about the Vd [29] of the same molecule?
Answer: 2.9 L/kg

Question: What about the Activity [30] of the same molecule?
Answer: < 10%

Question: What about the Activity [31] of the same molecule?
Answer: Non-toxic

Question: What about the “growth inhibition (GI)” value [32] of the same molecule?
Answer: Active

Question: And the Activity [33]?
Answer: Non-toxic

Question: And the half-life [34]?
Answer: 2.5 h

Question: What about the half-life [35] of the same molecule?
Answer: 1.3 h

— ChEMBL document CHEMBL1811786, “Identification of MK-5710 ((8aS)-8a-methyl-1,3-dioxo-2-[(1S,2R)-2-phenylcyclo- propyl]-N-(1-phenyl-1H-pyrazol-5-yl)hexahydro-imidazo[1,5-a]pyrazine-7(1H)-carboxamide), a potent smoothened antagonist for use in Hedgehog pathway dependent malignancies, part 2” (Bioorg Med Chem Lett, 2011)
